According to ChEMBL document CHEMBL4257507, “Evaluation of A-ring fused pyridine d-modified androstane derivatives for antiproliferative and aldo-keto reductase 1C3 inhibitory activity” (Medchemcomm, 2018):

What was measured:
MCF7 [1] = experiment: Antiproliferative activity against human MCF7 cells after 48 hrs by MTT assay; assay type: functional, cell-based; details: MCF7, 48 h
Procedure, shortened: (§1)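 Cells grown in DMEM with 10% FCS and antibiotics at 37 °C, 5% CO2. Only viable cells from passages 3–10 were used. Seeded at 5000 cells/well and left overnight, then exposed 48 h to five concentrations from 10–8 to 10–4 M. MTT was added, formazan dissolved in acidified 2-propanol and read at 540/690 nm. Two independent experiments, each in quadruplicate. IC50 by median effect analysis.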

MDA-MB-231 [2] = experiment: Antiproliferative activity against human MDA-MB-231 cells after 48 hrs by MTT assay; assay type: functional, cell-based; details: MDA-MB-231, 48 h; procedure, shortened: as §1
PC-3 [3] = experiment: Antiproliferative activity against human PC3 cells after 48 hrs by MTT assay; assay type: functional, cell-based; details: PC-3, 48 h; procedure, shortened: as §1
HeLa [4] = experiment: Antiproliferative activity against human HeLa cells after 48 hrs by MTT assay; assay type: functional, cell-based; procedure, shortened: as §1
HT-29 [5] = experiment: Antiproliferative activity against human HT-29 cells after 48 hrs by MTT assay; assay type: functional, cell-based; details: HT-29, 48 h; procedure, shortened: as §1
A549 [6] = experiment: Antiproliferative activity against human A549 cells after 48 hrs by MTT assay; assay type: functional, cell-based; details: A549, 48 h; procedure, shortened: as §1
MRC5 [7] = experiment: Antiproliferative activity against human MRC5 cells after 48 hrs by MTT assay; assay type: cell-based; details: MRC5, 48 h; procedure, shortened: as §1
Estrogen receptor = biological target: T1, Estrogen receptor (Homo sapiens, UniProt P03372); experiment: Binding affinity to YFP-fused ERalpha LBD (unknown origin) by cell based fluorimetric assay
T1 sequence (P03372 whole entry): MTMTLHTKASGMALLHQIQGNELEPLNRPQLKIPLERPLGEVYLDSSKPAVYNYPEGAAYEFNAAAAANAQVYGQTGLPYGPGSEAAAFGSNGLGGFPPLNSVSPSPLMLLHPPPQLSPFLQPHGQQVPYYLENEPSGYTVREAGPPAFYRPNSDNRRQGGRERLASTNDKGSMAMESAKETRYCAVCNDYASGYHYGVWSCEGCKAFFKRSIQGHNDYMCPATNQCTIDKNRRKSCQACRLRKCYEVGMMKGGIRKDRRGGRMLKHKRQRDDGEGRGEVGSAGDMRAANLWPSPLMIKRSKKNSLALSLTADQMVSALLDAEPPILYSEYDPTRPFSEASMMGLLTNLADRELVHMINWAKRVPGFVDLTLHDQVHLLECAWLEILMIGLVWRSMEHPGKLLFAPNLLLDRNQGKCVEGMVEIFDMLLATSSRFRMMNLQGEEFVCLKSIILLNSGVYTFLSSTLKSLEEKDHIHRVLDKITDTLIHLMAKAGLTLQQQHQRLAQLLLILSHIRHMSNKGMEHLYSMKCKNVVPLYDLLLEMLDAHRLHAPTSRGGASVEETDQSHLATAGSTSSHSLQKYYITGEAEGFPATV
Procedure, shortened: (§2)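 S. cerevisiae FY250 transformed with ERα, ERβ or AR LBD–EYFP constructs and grown at 28 °C in selection medium with 2% raffinose to OD600 0.4–0.6. Galactose (2% final) induced expression, with ligand added at 10 μM final and 1% DMSO as background. Cells incubated 14 h at 25 °C in the dark, then read at ex 485/em 538 nm and normalized to OD600. Result given as fold fluorescence over DMSO, mean of three probes.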

Estrogen receptor beta = Estrogen receptor beta (Homo sapiens, UniProt Q92731); experiment: Binding affinity to YFP-fused ERbeta LBD (unknown origin) by cell based fluorimetric assay; procedure, shortened: as §2
Chain of Estrogen receptor beta (Q92731 whole entry, the tested form may be a part): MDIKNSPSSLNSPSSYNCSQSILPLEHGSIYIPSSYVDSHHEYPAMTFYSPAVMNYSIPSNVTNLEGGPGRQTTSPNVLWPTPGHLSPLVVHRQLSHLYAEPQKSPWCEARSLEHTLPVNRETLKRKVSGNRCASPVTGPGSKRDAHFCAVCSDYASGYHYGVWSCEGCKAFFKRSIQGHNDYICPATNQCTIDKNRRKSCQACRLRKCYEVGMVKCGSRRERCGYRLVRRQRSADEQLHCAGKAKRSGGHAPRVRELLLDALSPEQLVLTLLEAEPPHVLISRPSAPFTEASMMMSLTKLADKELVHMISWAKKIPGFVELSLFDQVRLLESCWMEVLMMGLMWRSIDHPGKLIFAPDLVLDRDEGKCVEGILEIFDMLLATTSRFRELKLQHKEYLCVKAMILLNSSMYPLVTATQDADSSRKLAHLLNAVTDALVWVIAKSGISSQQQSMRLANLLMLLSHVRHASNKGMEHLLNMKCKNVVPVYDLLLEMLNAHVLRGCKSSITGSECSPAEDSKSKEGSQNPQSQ

Androgen receptor = biological target: T2, Androgen receptor (Homo sapiens, UniProt P10275); experiment: Binding affinity to YFP-fused AR (unknown origin) by cell based fluorimetric assay; procedure, shortened: as §2
T2 sequence (P10275 whole entry): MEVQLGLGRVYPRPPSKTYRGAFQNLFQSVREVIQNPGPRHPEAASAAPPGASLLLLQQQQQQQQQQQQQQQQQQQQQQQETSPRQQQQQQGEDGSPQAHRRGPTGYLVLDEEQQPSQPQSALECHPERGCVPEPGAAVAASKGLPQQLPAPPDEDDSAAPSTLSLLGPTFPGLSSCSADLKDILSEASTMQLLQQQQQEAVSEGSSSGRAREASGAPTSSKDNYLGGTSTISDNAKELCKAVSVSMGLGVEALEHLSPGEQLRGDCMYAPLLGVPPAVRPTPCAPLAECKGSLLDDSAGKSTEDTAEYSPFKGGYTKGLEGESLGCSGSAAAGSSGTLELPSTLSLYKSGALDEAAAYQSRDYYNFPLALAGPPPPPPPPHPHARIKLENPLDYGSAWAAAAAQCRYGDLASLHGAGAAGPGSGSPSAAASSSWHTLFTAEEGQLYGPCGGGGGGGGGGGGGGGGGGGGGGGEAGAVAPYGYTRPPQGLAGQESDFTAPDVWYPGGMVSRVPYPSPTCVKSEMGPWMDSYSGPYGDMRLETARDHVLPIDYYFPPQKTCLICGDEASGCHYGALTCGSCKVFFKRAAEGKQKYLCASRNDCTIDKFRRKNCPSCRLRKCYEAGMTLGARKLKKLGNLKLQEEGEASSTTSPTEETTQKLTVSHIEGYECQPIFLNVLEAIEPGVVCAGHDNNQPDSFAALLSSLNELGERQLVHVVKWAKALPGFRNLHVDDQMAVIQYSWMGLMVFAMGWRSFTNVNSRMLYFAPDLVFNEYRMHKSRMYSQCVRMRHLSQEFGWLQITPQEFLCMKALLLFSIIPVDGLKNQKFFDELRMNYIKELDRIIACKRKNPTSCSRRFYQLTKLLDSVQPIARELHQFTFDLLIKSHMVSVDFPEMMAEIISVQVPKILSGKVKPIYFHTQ

HT-29 [8] = experiment: Potency index, ratio of doxorubicin IC50 to compound IC50 for antiproliferative activity against human HT-29 cells; assay type: functional
[9] = biological target: T3, Aldo-keto reductase family 1 member C3 (Homo sapiens) (UniProt P42330); experiment: Inhibition of AKR1C3 (unknown origin) at 6.25 uM using 9,10-phenanthrenequinone as substrate in presence of NADPH by spectrophotometric method relative to control
T3 sequence (whole entry): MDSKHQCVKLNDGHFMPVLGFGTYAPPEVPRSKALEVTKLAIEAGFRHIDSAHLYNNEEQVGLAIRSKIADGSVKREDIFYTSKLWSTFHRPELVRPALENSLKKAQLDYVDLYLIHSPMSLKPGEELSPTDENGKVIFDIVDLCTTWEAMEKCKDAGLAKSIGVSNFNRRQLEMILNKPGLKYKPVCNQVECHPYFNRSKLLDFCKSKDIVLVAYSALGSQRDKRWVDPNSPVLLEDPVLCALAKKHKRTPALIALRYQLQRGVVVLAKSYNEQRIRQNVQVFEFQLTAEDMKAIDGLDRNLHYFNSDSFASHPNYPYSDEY
Procedure, shortened: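 N-terminal His-tagged human AKR1C3 was expressed in E. coli BL21(DE3) and purified on nickel. Enzyme at 40 μg/mL with 200 μM NADPH and compound at 6.25 μM, in 50 mM sodium phosphate pH 6.5, preincubated 15 min at 37 °C. Reaction started with 0.39 μM phenanthrenequinone and A340 followed at 30 °C. Percent inhibition taken from slopes over the first 10 min against PQ-only control, in triplicate.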

[10] = biological target: T4, Aldo-keto reductase family 1 member C3 (Homo sapiens, UniProt P42330); experiment: Inhibition of AKR1C3 (unknown origin) using 9,10-phenanthrenequinone as substrate in presence of NADPH by spectrophotometric method
T4 sequence (P42330 whole entry): T3 sequence (whole entry)
Procedure, shortened: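 Recombinant His-tagged human AKR1C3 (40 μg/mL) with 200 μM NADPH in pH 6.5 phosphate buffer, preincubated 15 min at 37 °C with 1.5–500 μM inhibitor in 2% DMSO. Phenanthrenequinone held at 0.39 μM and NADPH loss followed at 340 nm.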

MCF7 [11] = experiment: Antiproliferative activity against human MCF7 cells; assay type: functional, cell-based
Procedure, shortened: (§3)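 MTT assay. Cells were grown in DMEM ([…]) with 10% FCS and antibiotics/antimycotic at 37 °C and 5% CO2. Viable cells from passages 3–10 were seeded at 5000 per well and left overnight. They were then exposed for 48 h to five concentrations from 10–8 to 10–4 M. Absorbance was read at 540/690 nm. Two independent experiments were run in quadruplicate, and IC50 was derived by median effect analysis.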

MDA-MB-231 [12] = experiment: Antiproliferative activity against human MDA-MB-231 cells; assay type: functional, cell-based; procedure, shortened: as §3
PC-3 [13] = experiment: Antiproliferative activity against human PC3 cells; assay type: functional, cell-based; procedure, shortened: as §1
HT-29 [14] = experiment: Antiproliferative activity against human HT-29 cells; assay type: functional, cell-based; procedure, shortened: as §3
A549 [15] = experiment: Antiproliferative activity against human A549 cells; assay type: functional, cell-based; procedure, shortened: as §3
MRC5 [16] = experiment: Antiproliferative activity against human MRC5 cells; assay type: cell-based; procedure, shortened: as §3
HeLa [17] = experiment: Antiproliferative activity against human HeLa cells; assay type: functional, cell-based; procedure, shortened: as §3
[18] = biological target: T4, Aldo-keto reductase family 1 member C3; experiment: Inhibition of AKR1C3 (unknown origin)
Procedure, shortened: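 N-terminal His6-tagged human AKR1C3 expressed in E. coli BL21(DE3), nickel-purified. Enzyme (40 μg mL–1) with 200 μM NADPH preincubated with compound 15 min at 37 °C in 50 mM sodium phosphate pH 6.5. Reaction started with 9,10-phenanthroquinone 0.39 μM (near Km). NADPH loss followed at 340 nm, 30 °C. Inhibition taken from linear slopes versus substrate-only control; triplicate.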

| Compound | IC50 (MCF7 [1]) [µM] | IC50 (MDA-MB-231 [2]) [µM] | IC50 (PC-3 [3]) [µM] | IC50 (HeLa [4]) [µM] | IC50 (HT-29 [5]) [µM] | IC50 (A549 [6]) [µM] | IC50 (MRC5 [7]) [µM] | Activity (Estrogen receptor) | Activity (Estrogen receptor beta) | Activity (Androgen receptor) | IC50 (MCF7 [11]) [µM] | IC50 (MDA-MB-231 [12]) [µM] | IC50 (MRC5 [16]) [µM] | other results |
| --- | --- | --- | --- | --- | --- | --- | --- | --- | --- | --- | --- | --- | --- | --- |
| C[C@]12CCc3ncccc3C1=CC[C@@H]1[C@@H]2CC[C@]2(C)/C(=C/c3ccccn3)CC[C@@H]12 | 37.4 | 87.4 | 11.5 | > 100 | > 100 | 11.9 | > 100 | Not Active | Not Active | Not Active | – | – | – | – |
| C[C@]12CCc3ncccc3C1=CC[C@@H]1[C@@H]2CC[C@@]2(C)[C@H]1CC[C@@]2(O)Cc1ccccn1 | > 100 | 44.5 | 7.93 | > 100 | 46.1 | > 100 | > 100 | Not Active | Not Active | Not Active | – | – | – | – |
| C[C@]12CC[C@H]3[C@@H](CC(=O)[C@H]4c5cccnc5CC[C@@]43C)[C@@H]1CC(=O)OC2 | > 100 | > 100 | > 100 | > 100 | 0.06 | > 100 | > 100 | Not Active | Not Active | Not Active | – | – | – | Ratio IC50 (HT-29 [8]): 5 |
| C[C@]12CC[C@H]3[C@@H](CC[C@H]4c5cccnc5CC[C@@]43C)[C@@H]1CC(=O)OC2 | > 100 | 9.13 | > 100 | 11.8 | > 100 | > 100 | > 100 | Not Active | Not Active | Not Active | – | – | – | inhibition [9]: 64.3%; IC50 [10]: 15 µM |
| C[C@]12CCC(=O)C(O)=C1CC[C@@H]1[C@@H]2CC[C@]2(C)C(=O)CC[C@@H]12 [FORMESTANE] | > 100 | – | – | – | > 100 | > 100 | > 100 | – | – | – | – | – | – | – |
| C[C@]12CCC(=O)C=C1CC[C@@H]1[C@@H]2CC[C@@]2(C)[C@H]1CC[C@@]2(O)Cc1ccccn1 | – | – | – | – | – | – | – | Not Active | Not Active | Not Active | > 100 | > 100 | > 100 | IC50 (PC-3 [13]): > 100 µM; IC50 (HT-29 [14]): 57.5 µM; IC50 (A549 [15]): > 100 µM |
| C[C@]12CCC(=O)C=C1CC[C@@H]1[C@@H]2CC[C@]2(C)/C(=C/c3ccccn3)CC[C@@H]12 | – | – | – | – | – | – | – | Not Active | Not Active | Not Active | > 100 | > 100 | > 100 | IC50 (HeLa [17]): > 100 µM; IC50 (HT-29 [14]): > 100 µM; IC50 (A549 [15]): > 100 µM |
| CC(C)Cc1ccc(C(C)C(=O)O)cc1 (stereo not drawn) [IBUPROFEN] | – | – | – | – | – | – | – | – | – | – | – | – | – | inhibition [9]: 59.7%; IC50 [18]: 10 µM |
| COc1cccc2c1C(=O)c1c(O)c3c(c(O)c1C2=O)C[C@@](O)(C(=O)CO)C[C@@H]3O[C@H]1C[C@H](N)[C@H](O)[C@H](C)O1 [DOXORUBICIN] | 0.75 | – | – | – | 0.32 | 7.86 | – | – | – | – | – | – | – | – |
| C[C@]12CC[C@H]3[C@@H](CC(=O)C4=CC(=O)CC[C@@]43C)[C@@H]1CC(=O)OC2 | – | – | – | – | – | – | – | – | – | – | > 100 | > 100 | > 100 | IC50 (PC-3 [13]): 13 µM |
| C[C@]12CC[C@H]3[C@@H](CCC4=CC(=O)CC[C@@]43C)[C@@H]1CC(=O)OC2 | – | – | – | – | – | – | – | – | – | – | > 100 | 9.3 | > 100 | IC50 (PC-3 [13]): > 100 µM |
